Legend:
Androgen receptor = molecular target: T1, Androgen receptor (Homo sapiens, UniProt P10275); test: Displacement of [3H]mibolerone from human Androgen receptor
T1 sequence (P10275 whole entry): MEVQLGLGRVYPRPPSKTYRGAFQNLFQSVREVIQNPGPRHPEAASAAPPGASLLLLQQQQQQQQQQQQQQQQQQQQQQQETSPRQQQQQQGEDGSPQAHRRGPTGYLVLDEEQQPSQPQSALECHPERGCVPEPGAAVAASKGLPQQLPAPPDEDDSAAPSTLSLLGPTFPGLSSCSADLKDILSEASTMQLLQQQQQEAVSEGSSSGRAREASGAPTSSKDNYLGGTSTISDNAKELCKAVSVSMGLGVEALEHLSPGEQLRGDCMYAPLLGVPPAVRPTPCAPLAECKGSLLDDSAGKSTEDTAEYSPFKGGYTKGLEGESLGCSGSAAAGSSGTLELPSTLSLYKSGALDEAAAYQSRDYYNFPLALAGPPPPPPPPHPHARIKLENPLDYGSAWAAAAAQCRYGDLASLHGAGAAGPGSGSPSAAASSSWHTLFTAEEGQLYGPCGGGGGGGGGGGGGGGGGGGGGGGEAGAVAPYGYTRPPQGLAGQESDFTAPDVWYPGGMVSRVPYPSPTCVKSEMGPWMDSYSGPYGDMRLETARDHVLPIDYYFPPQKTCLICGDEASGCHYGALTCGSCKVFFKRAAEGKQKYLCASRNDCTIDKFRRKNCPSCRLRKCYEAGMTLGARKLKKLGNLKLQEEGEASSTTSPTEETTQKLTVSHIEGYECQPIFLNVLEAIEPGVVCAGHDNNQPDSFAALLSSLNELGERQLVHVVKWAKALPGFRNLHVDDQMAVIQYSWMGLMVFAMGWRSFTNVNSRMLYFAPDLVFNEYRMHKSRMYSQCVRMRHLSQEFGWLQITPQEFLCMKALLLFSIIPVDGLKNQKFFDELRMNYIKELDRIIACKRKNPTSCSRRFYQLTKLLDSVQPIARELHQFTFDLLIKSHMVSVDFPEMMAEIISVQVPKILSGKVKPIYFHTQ

[1] = molecular target: T2, Mineralocorticoid receptor (Homo sapiens, UniProt P08235); test: Displacement of [3H]aldosterone from human Mineralocorticoid receptor
T2 sequence (P08235 whole entry): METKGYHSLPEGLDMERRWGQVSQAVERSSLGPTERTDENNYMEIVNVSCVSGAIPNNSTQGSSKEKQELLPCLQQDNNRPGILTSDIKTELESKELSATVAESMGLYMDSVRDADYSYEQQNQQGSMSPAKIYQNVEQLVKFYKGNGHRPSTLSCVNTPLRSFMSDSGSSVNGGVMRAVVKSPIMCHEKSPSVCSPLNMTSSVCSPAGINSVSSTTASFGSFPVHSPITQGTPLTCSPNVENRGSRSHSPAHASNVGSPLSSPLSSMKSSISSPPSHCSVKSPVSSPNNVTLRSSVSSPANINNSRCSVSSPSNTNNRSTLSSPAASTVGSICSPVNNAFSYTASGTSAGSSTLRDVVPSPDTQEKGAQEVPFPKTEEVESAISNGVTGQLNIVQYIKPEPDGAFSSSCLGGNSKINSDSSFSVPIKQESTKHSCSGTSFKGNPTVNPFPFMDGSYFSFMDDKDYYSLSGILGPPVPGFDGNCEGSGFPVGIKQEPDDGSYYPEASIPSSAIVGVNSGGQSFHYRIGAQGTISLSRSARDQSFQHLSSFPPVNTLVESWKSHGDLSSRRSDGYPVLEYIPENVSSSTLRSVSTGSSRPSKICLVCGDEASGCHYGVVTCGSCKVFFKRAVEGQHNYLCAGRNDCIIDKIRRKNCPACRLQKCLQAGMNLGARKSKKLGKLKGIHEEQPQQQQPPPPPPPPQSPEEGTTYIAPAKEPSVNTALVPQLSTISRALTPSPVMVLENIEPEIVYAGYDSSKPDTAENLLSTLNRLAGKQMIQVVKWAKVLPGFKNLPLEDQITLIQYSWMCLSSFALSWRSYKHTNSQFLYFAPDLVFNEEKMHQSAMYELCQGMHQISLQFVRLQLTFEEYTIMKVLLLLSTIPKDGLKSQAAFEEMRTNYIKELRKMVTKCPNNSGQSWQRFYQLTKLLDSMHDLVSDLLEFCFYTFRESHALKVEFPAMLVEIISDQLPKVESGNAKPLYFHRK
Outline: (§1)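 Human steroid receptor (PR, MR, AR, ERα) binding measured by radioligand displacement, with IC50s determined in duplicate. Values without a range come from a single experiment, and values with a range are geometric means of repeat experiments.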

Estrogen receptor = molecular target: T3, Estrogen receptor (Homo sapiens, UniProt P03372); test: Displacement of [3H]estradiol from human estrogen receptor alpha; outline: as §1
T3 sequence (P03372 whole entry): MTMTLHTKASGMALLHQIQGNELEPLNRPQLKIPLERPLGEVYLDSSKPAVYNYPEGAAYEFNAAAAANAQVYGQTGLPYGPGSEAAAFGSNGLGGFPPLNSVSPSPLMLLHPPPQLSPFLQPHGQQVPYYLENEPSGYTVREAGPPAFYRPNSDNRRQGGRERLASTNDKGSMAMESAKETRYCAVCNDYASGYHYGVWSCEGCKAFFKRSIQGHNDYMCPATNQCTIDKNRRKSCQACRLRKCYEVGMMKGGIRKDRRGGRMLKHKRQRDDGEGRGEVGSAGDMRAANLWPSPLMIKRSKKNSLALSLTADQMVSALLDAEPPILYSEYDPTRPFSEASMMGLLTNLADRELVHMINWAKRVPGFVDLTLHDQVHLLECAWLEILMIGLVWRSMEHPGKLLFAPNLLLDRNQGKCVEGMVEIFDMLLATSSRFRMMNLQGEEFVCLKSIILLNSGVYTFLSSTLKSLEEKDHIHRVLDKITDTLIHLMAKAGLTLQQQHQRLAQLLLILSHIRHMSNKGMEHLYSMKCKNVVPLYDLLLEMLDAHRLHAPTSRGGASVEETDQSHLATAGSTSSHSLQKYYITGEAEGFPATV

## COc1cccc2c1-c1ccc(NS(C)(=O)=O)cc1C(c1cccs1)O2 (stereo not given)
Androgen receptor
  IC50: > 10 µM
[1]
  IC50: 2.25 µM
Estrogen receptor
  IC50: > 10 µM

## COc1cccc2c1-c1ccc(NS(C)(=O)=O)cc1C(c1cccc(F)c1)O2 (stereo not given)
Androgen receptor
  IC50: > 10 µM
[1]
  IC50: 0.683 µM
Estrogen receptor
  IC50: > 10 µM

## COc1cccc2c1-c1ccc(NS(C)(=O)=O)cc1C(c1ccc(F)cc1)O2 (stereo not given)
Androgen receptor
  IC50: > 10 µM
[1]
  IC50: 2.48 µM
Estrogen receptor
  IC50: > 1 µM

## COc1cccc2c1-c1ccc(NS(C)(=O)=O)cc1C(c1ccc(C)cc1)O2 (stereo not given)
Androgen receptor
  IC50: > 10 µM
[1]
  IC50: 0.651 µM
Estrogen receptor
  IC50: > 10 µM

## CCOc1cccc2c1-c1ccc(NS(C)(=O)=O)cc1C(c1ccccc1)O2 (stereo not given)
Androgen receptor
  IC50: > 10 µM
[1]
  IC50: 0.893 µM
Estrogen receptor
  IC50: > 10 µM

Source: ChEMBL document CHEMBL1147539, “Synthesis and biological evaluation of novel, selective, nonsteroidal glucocorticoid receptor antagonists” (Bioorg Med Chem Lett, 2004)
